Assay results taken from ChEMBL document CHEMBL1250458, “Targeting the ICB2 site of the topoisomerase IIalpha promoter with a formamido-pyrrole-imidazole-pyrrole H-pin polyamide” (Bioorg Med Chem, 2010).
Calls of active or inactive are those of the source. The calls are words filed in the database; no cut-off is given here.

Key:
Nucleic Acid [1] = assay: Binding affinity to ICB2 site of topoisomerase 2alpha non-cognate AAATTT assessed as change in melting temperature at 3 uM by thermal denaturation; type: nucleic-acid assay
How it was run: (§1)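 Thermal melting by UV spectrophotometry: DNA hairpin 1 µM with compound 3 µM in PO40 buffer (10 mM phosphate, 12.5 mM Na+, 1 mM EDTA, pH 6.2). ΔTm taken as the difference in Tm between ligand-bound and free DNA.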

B16 = assay: Cytotoxicity against mouse B16 cells after 72 hrs by MTT assay; type: cell-based; settings: B16, 72 h
How it was run: (§2)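 Cells exposed to a compound concentration gradient for 72 h, then MTT added and developed 4 h. Absorbance read; IC50 taken as the concentration giving 50% growth inhibition versus untreated control.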

Nucleic Acid [2] = assay: Binding affinity to ICB2 site of topoisomerase 2alpha cognate sequence TACGAT by circular dichroism spectra analysis; type: nucleic-acid assay
How it was run: (§3)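 CD spectra recorded in a 1 mm cuvette with 2.4 nm bandpass, integration time set as a function of PMT high volts. PO45 buffer (10 mM phosphate, 50 mM Na+, 1 mM EDTA, pH 6.2); run in duplicate.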

NIH3T3 = assay: Inhibition of topoisomerase 2alpha expression in mouse NIH/3T3 cells up to 80 uM after 4 to 24 hrs by Western blotting; type: functional, cell-based
How it was run: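 NIH 3T3 cells held at confluence for 96 h, then treated with compound (40 and 80 µM) for 6 and 24 h. Nuclear extract (50 µg) immunoblotted with polyclonal topoIIα antibody (1:1000), detected by ECL. Lamin A/C used as loading control.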

Nucleic Acid [3] = assay: Binding affinity to ICB2 site of topoisomerase 2alpha cognate sequence ATCGAT at 1 uM after 30 mins by DNase I footprinting assay; type: nucleic-acid assay
How it was run: (§4)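 DNase I footprinting on a PCR-made radiolabeled 131-bp fragment. The fragment was incubated 30 min at room temperature with drug in TN buffer (10 mM Tris, 10 mM NaCl, pH 7). It was then cleaved 3 min with 0.02 U DNase I in buffer containing Mg2+/Mn2+ (pH 8.0) and stopped on dry ice. Products were resolved on a denaturing 10% polyacrylamide urea gel.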

L1210 = assay: Cytotoxicity against mouse L1210 cells after 72 hrs by MTT assay; type: cell-based; settings: L1210, 72 h; how it was run: as §2
Nucleic Acid [4] = assay: Binding affinity to ICB2 site of topoisomerase 2alpha cognate sequence ATCGAT at 2 uM after 30 mins by DNase I footprinting assay; type: nucleic-acid assay; how it was run: as §4
Nucleic Acid [5] = assay: Binding affinity to biotinylated ICB2 site of topoisomerase 2alpha cognate sequence ATCGAT by surface plasmon resonance assay; type: nucleic-acid assay
How it was run: (§5)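 SPR at 25 °C with biotinylated DNA hairpins immobilized on a chip, in cacodylic acid buffer pH 6.25 with 0.1 M NaCl. Compound injected at a range of concentrations (up to 4 µM) at 25 µL/min with 400 s dissociation; surface regenerated with glycine pH 2.5. Keq derived from steady-state fits.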

Nucleic Acid [6] = assay: Binding affinity to ICB2 site of topoisomerase 2alpha cognate sequence ATCGAT by isothermal titration microcalorimetry; type: nucleic-acid assay
How it was run: (§6)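 ITC at 25 °C in PO45 buffer. Compound (100 µM) titrated into 2 µM DNA as 50 injections every 240 s after a 300 s delay. A linear fit was subtracted from the integrated heats to remove non-specific heat, giving ΔH.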

Nucleic Acid [7] = assay: Binding affinity to ICB2 site of topoisomerase 2alpha cognate sequence TACGAT by isothermal titration microcalorimetry; type: nucleic-acid assay; how it was run: as §6
Nucleic Acid [8] = assay: Binding affinity to ICB2 site of topoisomerase 2alpha non-cognate AAATTT by isothermal titration microcalorimetry; type: nucleic-acid assay; how it was run: as §6
Nucleic Acid [9] = assay: Inhibition of nuclear factor Y binding to ICB2 site of topoisomerase 2alpha cognate sequence TACGAT in mouse NIH/3T3 cells at > 3 uM treated after addition of probe by electrophoretic mobility shift assay; type: cell-based; settings: NIH3T3
Nucleic Acid [10] = assay: Binding affinity to ICB2 site of topoisomerase 2alpha cognate sequence TACGAT assessed as change in melting temperature at 3 uM by thermal denaturation; type: nucleic-acid assay; how it was run: as §1
Nucleic Acid [11] = assay: Binding affinity to ICB2 site of topoisomerase 2alpha cognate sequence ATCGAT assessed as change in melting temperature at 3 uM by thermal denaturation; type: nucleic-acid assay; how it was run: as §1
Nucleic Acid [12] = assay: Binding affinity to ICB2 site of topoisomerase 2alpha cognate sequence ATCGAT at 6 molar equivalent concentration by circular dichroism spectra analysis; type: nucleic-acid assay; how it was run: as §3
Nucleic Acid [13] = assay: Binding affinity to biotin labeled ICB2 site of topoisomerase 2alpha non-cognate AAATTT by surface plasmon resonance assay; type: nucleic-acid assay; how it was run: as §5
Nucleic Acid [14] = assay: Inhibition of nuclear factor Y binding to ICB2 site of topoisomerase 2alpha cognate sequence TACGAT in mouse NIH/3T3 cells at > 3 uM preincubated for 1 hr by electrophoretic mobility shift assay; type: cell-based; settings: NIH3T3

| SMILES | ΔTm (Nucleic Acid [1]) | IC50 (B16) | Activity (Nucleic Acid [2]) | Activity (NIH3T3) | Activity (Nucleic Acid [3]) | IC50 (L1210) | Activity (Nucleic Acid [4]) | Ke (Nucleic Acid [5]) | Activity (Nucleic Acid [6]) | Activity (Nucleic Acid [7]) | Activity (Nucleic Acid [8]) | Activity (Nucleic Acid [9]) | ΔTm (Nucleic Acid [10]) | ΔTm (Nucleic Acid [11]) | Activity (Nucleic Acid [12]) | Ke (Nucleic Acid [13]) | Activity (Nucleic Acid [14]) |
| --- | --- | --- | --- | --- | --- | --- | --- | --- | --- | --- | --- | --- | --- | --- | --- | --- | --- |
| CN(C)CCCNC(=O)c1cc(NC(=O)c2nc(NC(=O)c3cc(NC=O)cn3CCOCCOCCn3cc(NC=O)cc3C(=O)Nc3cn(C)c(C(=O)Nc4cc(C(=O)NCCCN(C)C)n(C)c4)n3)cn2C)cn1C | 4 °C | > 100 µM | Active | inactive | Active | > 100 µM | Active | 5 ×10⁵ /M | Active | Active | inactive | Active | 3 °C | 6 °C | Active | inactive | Active |
| CN(C)CCCNC(=O)c1cc(NC(=O)c2nc(NC(=O)c3cc(NC=O)cn3C)cn2C)cn1C |  |  |  |  | inactive |  | Active |  |  |  |  |  |  |  |  |  |  |
